# Source: paper PMC6416488 (Protein and Peptide Letters, 2019)
# What was measured:
# PC12 cells = assay: Intracellular ROS; type: cell-based, rat; conditions: 1 μM curcumin pretreatment 6 h, H2O2 125 μM 16 h, DCFH-DA
# How it was run: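 PC12 cells were seeded at 20,000/well and pre-incubated 24 h, then switched to protein-free DMEM. They were pretreated 6 h with 1 μM test compound or its protein complex, then exposed to freshly prepared H2O2 (125 μM) for 16 h. DCFH-DA (10 μM) was added for 45 min at 37 °C. Cells were washed twice in PBS, and DCF fluorescence (ex 480/488, em 540/525 nm) was read by microplate reader. Controls were DMSO-treated cells. Results are mean ± S.E.M. of three experiments.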
# native (unmodified) BSA = native (unmodified) BSA (Bos taurus, UniProt P02769); assay: Intrinsic fluorescence quenching, binding constant and thermodynamics; design: species or system Bovine; conditions: unmodified albumin
# [1] = extremely safe even at very high doses; cited from earlier work
# SKNMC cells = assay: MTT assay, in vitro anti-cancer activity; type: cell-based, human; conditions: 44 µM, 24 h
# How it was run: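 SKNMC cells were grown in DMEM with 10% FBS and 1% penicillin–streptomycin at 37 °C, 5% CO2, 95% humidity. They were seeded at 20,000/well and pre-incubated 24 h. Medium was replaced with protein-free DMEM, and test compound in DMSO (0–50 μM), alone or protein-complexed, was added for 24 h. MTT (0.5 mg/mL) was added for 4 h, formazan was dissolved in DMSO, and A570 was read. Viability is relative to untreated cells; three separate experiments.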
# [2] = phase I trial, oral administration of 3.6 g/day; cited from earlier work
# [3] = Solvent- and light-mediated curcumin degradation; type: physicochemical; conditions: absolute ethanol, 10 μM curcumin, absorbance 420 nm
# How it was run: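 Test compound: 5 mM methanol stock diluted to 10 μM in absolute ethanol. Samples were held at room temperature either in darkness or under a 100 W lamp. Absorbance maximum at 420 nm was recorded at intervals within 30 min. Degradation rate was taken from the initial slope of a best-fit line.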
# [4] = physiological pH; cited from earlier work
# [5] = target: T1, modified (acetylated) β-lg (Bos taurus, UniProt P02754); assay: Intrinsic fluorescence quenching, binding constant and thermodynamics; design: species or system Bovine; conditions: modified B-LG
# T1 sequence (P02754 17-178): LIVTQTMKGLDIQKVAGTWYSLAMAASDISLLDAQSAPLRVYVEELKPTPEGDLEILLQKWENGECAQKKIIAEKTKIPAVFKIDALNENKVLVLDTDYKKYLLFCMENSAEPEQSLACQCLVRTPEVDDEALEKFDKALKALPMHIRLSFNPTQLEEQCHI
# How it was run: (§1)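 Proteins were acetylated at 10% w/v in water, 30 °C, pH 7.5–8.5, with acetic anhydride 0.5 g/g protein added over 30–90 min. They were dialysed 24 h against 20 mM phosphate pH 7.0, and lysine modification was checked by TNBS. β-lg was purified from cow milk (>97% by SDS-PAGE). Protein (1 μM) was mixed 1 min with test compound (0–2 μM). Intrinsic fluorescence was read at ex 290, em 310–700 nm. Kb and n came from a double-log Stern–Volmer plot, ΔH°/ΔS° from van't Hoff, and ΔG° from Gibbs.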
# [6] = Effect of temperature on hydrolytic stability of curcumin; type: physicochemical; conditions: 80°C, 10 μM curcumin, 20 mM sodium phosphate buffer pH 7.0, 60 min, darkness
# How it was run: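 Test compound: 1 mM methanol stock diluted to 10 μM in 20 mM sodium phosphate buffer pH 7.0. Kept in darkness at 4, 25, 37 or 80 °C for up to 60 min and sampled at set intervals. Fluorescence spectra were taken at excitation 420 nm, emission 440–700 nm, with slits 10/20. Maximum emission was followed over time, and the decomposition rate was taken from the initial slope of a linear fit.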
# [7] = without and in the presence of β-lg; ref 10d; cited from earlier work
# native (unmodified) β-lg = target: T2, native (unmodified) β-lg (Bos taurus, UniProt P02754); assay: Intrinsic fluorescence quenching, binding constant and thermodynamics; design: species or system Bovine; conditions: unmodified B-LG
# T2 sequence (P02754 17-178): T1 sequence (P02754 17-178)
# How it was run: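 Unmodified protein was used; β-lg was purified from fresh cow milk (>97% by SDS-PAGE). Protein (1 μM) in 20 mM sodium phosphate pH 7.0 was co-incubated 1 min with test compound (0–2 μM). Quenching was read at excitation 290 nm, emission 310–700 nm, slits 5/10 nm. Kb and n came from a modified Stern–Volmer double-log plot, ΔH° and ΔS° from the van't Hoff ln Kb vs 1/T slope and intercept, and ΔG° from the Gibbs equation. Data points are means of three determinations.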
# [8] = ref 3b; cited from earlier work
# [9] = target: modified (acetylated) BSA (Bos taurus, UniProt P02769); assay: Intrinsic fluorescence quenching, binding constant and thermodynamics; design: species or system Bovine; conditions: modified albumin
# How it was run: as §1
# modified (acetylated) BSA, sequence (P02769 25-607): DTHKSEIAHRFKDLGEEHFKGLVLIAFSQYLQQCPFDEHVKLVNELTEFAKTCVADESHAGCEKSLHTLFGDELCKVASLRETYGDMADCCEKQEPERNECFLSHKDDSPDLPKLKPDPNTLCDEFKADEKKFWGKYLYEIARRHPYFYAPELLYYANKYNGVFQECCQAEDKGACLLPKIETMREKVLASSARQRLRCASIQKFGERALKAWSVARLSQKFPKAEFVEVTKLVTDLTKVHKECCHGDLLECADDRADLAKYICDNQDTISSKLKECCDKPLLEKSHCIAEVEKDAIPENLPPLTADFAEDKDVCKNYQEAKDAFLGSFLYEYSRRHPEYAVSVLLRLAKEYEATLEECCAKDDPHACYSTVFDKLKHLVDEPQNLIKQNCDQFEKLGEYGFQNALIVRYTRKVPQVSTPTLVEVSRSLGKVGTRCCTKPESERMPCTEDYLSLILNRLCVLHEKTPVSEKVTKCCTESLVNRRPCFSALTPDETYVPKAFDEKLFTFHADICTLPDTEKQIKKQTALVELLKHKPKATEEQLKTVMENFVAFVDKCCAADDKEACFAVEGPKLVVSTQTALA
# native (unmodified) BSA, sequence (P02769 25-607): as above
substance,measurement,setting,value
"1,7-bis(4-hydroxy-3-methoxyphenyl)-1,6- heptadiene-3,5-dione [curcumin]",effect on H2O2-induced intracellular ROS levels,PC12 cells,significantly reduced
same,ΔG°,native (unmodified) BSA; 310 K (per Table S1),-9.1702 ± 0.2751 kcal/mol
same,N (number of curcumin binding sites),native (unmodified) BSA; Table 1,1.249±0.02
same,ΔH°,"native (unmodified) BSA; van't Hoff, 277-310 K",6.4971 ± 0.195 kcal/mol
same,ΔS°,"native (unmodified) BSA; van't Hoff, 277-310 K",0.212±0.002 J mol^-1·K^-1
same,safe dose,[1],8 to 12 g/day
same,cell viability,SKNMC cells,88%
same,concentration of curcumin in plasma,[2],11.1 nM
same,concentration of curcumin in target tissues,[2],1300 nM
same,degradation in non-aqueous solvent,[3],did not degrade
same,time to molecular fragmentation and degradation by hydrolysis,[4],≤ 30 min
same,ΔG°,[5]; 310 K (per Table S1),-9.6836 ± 0.387 kcal/mol
same,N (number of curcumin binding sites),[5]; Table 1,1.347±0.042
same,ΔH°,"[5]; van't Hoff, 277-310 K",2.227 ± 0.0225 kcal/mol
same,ΔS°,"[5]; van't Hoff, 277-310 K",0.161±0.006 J mol^-1·K^-1
same,initial curcumin population remained intact,[6],more than 40%
same,curcumin half-life,[7],30.8 min
same,ΔG°,native (unmodified) β-lg; 310 K (per Table S1),-7.0335 ± 0.4218 kcal/mol
same,N (number of curcumin binding sites),native (unmodified) β-lg; Table 1,1.145±0.034
same,ΔH°,"native (unmodified) β-lg; van't Hoff, 277-310 K",-6.4892 ± 0.195 kcal/mol
same,ΔS°,"native (unmodified) β-lg; van't Hoff, 277-310 K",0.007±0.001 J mol^-1·K^-1
same,solubility in water,[8],about 11 ng/mL
same,ΔG°,[9]; 310 K (per Table S1),-4.6953 ± 0.141 kcal/mol
same,N (number of curcumin binding sites),[9]; Table 1,0.975±0.015
same,ΔH°,"[9]; van't Hoff, 277-310 K",-8.1783 ± 0.163 kcal/mol
same,ΔS°,"[9]; van't Hoff, 277-310 K",-0.047±0.001 J mol^-1·K^-1
